The values that follow come from ChEMBL document CHEMBL1134284, “The biological effects of structural variation at the meta position of the aromatic rings and at the end of the alkenyl chain in the alkenyldiarylmethane series of non-nucleoside reverse transcriptase inhibitors” (J Med Chem, 2001).

The term IC50 denotes the concentration that gives 50% inhibition. Read a low IC50 as inhibition by little substance. A word on the EC50: it is the concentration needed to bring the measured effect to its halfway point. Read a high EC50 as lower potency in that assay. For orientation: CC50 means the concentration giving 50% cytotoxicity.

For series [1], the system named is CCRF-CEM. The series is described as follows: Antiviral activity against site directed resistant isolate HIV-1 L100I in CEM cells. In kind it is functional, cell-based, Homo sapiens. An outline of the steps: (§1)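 CEM-SS cells in RPMI 1640 with 10% heat-inactivated FBS were infected with NL4-3 molecular clones carrying site-directed RT mutations. Cytoprotection from virus-induced syncytial killing was read by MTS/phenazine ethosulfate reduction (A490) 6 days after infection. […] Triplicate, variation of mean about 10%.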

The test system of series [2] is CCRF-CEM. The series is described as follows: Antiviral activity against site directed 4X AZT resistant isolate HIV-1 L100I in CEM cells. The class given is functional, cell-based, Homo sapiens. An outline of the steps: (§2)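 CEM-SS cells infected with low-cytopathicity site-directed RT-mutant NL4-3 clones (A98G, L74V, 4XAZT = D67N/K70R/T215Y/K219Q, 4XAZT/L100I). Replication was quantified by p24 ELISA rather than cytoprotection. […] Triplicate, variation of mean about 10%.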

Series [3] is described as follows: Antiviral activity against subtype isolate D strain in PBLs (peripheral blood lymphocytes). In kind it is functional, cell-based. The following applies: Homo sapiens. An outline of the steps:
(§3)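 PBMCs isolated from hepatitis- and HIV-seronegative donors by Ficoll-Hypaque gradient and stimulated 3 days with phytohemagglutinin/IL-2. Infected with pediatric low-passage clinical isolates or NIAID subtype isolates, in RPMI 1640 with 10% FBS, 2 mM glutamine, penicillin/streptomycin. Replication read as supernatant reverse transcriptase activity. […] Run in triplicate, with AZT as positive control.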

Series [4] deals with Human immunodeficiency virus type 1 (RF/HAT ISOLATE). The series is described as follows: Inhibitory concentration for cytopathicity of HIV-1RF in CEM-SS cells. The class given is functional, organism-based. The following applies: Human immunodeficiency virus 1, RF. An outline of the steps:
(§4)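 CEM-SS cells kept in RPMI 1640 with 10% heat-inactivated FBS, 2 mM glutamine, penicillin/streptomycin. Microtiter assay with cytopathic HIV-1 RF, or mock infection for toxicity. Viability read by MTS/phenazine ethosulfate reduction (absorbance 490 nm) 6 days after infection. […] Triplicate.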

Series [5] in a line: Antiviral activity against subtype isolate B strain in PBLs (peripheral blood lymphocytes). The class given is functional, cell-based, Homo sapiens. Conditions: Homo sapiens; call rule not given here. An outline of the steps: as §3
Series [6] relates to CCRF-CEM. Description: Antiviral activity against site directed resistant isolate HIV-1 K101E in CEM cells. In kind it is functional, cell-based, Homo sapiens.
Series [7] in a line: (§5) Ratio of CC50/EC50 was determined. The following applies: human, CEM-SS cells; read-out: TI. The class given is cell-based. In outline: (§6)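 HIV-1 RF–infected CEM-SS cells (RPMI 1640, 10% heat-inactivated FBS, 2 mM glutamine, penicillin/streptomycin), plus mock-infected CEM-SS in parallel. Cell killing and viability were read by MTS/phenazine ethosulfate reduction at 490 nm 6 days after infection. […] Index = CC50 ÷ EC50. Triplicate tests.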

Series [8] has as its system CCRF-CEM. The series is described as follows: Antiviral activity against site directed resistant isolate HIV-1 Y188C in CEM cells. In kind it is functional, cell-based, Homo sapiens. In outline: as §1
The test system of series [9] is CCRF-CEM. Description: Antiviral activity against site directed resistant isolate HIV-1 L74V in CEM cells. The class given is functional, cell-based, Homo sapiens. In outline: as §2
Series [10] in a line: Antiviral activity against subtype isolate C strain in PBLs (peripheral blood lymphocytes). The class given is functional, cell-based. Conditions: Homo sapiens. An outline of the steps:
as §3

For series [11], the system named is CCRF-CEM. Description: Antiviral activity against site directed resistant isolate HIV-1 Y181C in CEM cells. In kind it is functional, cell-based, Homo sapiens. An outline of the steps:
as §1

The nature of series [12]: Antiviral activity against SLKA virus strain in PBLs (peripheral blood lymphocytes). Conditions: Homo sapiens. The class given is functional, cell-based. An outline of the steps:
as §3

Series [13] concerns CCRF-CEM. The series is described as follows: Antiviral activity against site directed 4X AZT resistant isolate HIV-1 in CEM cells. In kind it is functional, cell-based, Homo sapiens. Conditions: Homo sapiens, CCRF-CEM.
The subject of series [14] is CCRF-CEM. The series is described as follows: Antiviral activity against site directed resistant isolate HIV-1 K103N in CEM cells. In kind it is functional, cell-based, Homo sapiens. An outline of the steps: as §1
In series [15] the test system is CCRF-CEM. Description: Antiviral activity against site directed resistant isolate HIV-1 V106A in CEM cells. The class given is functional, cell-based, Homo sapiens. In outline:
as §1

Series [16] can be described thus: Antiviral activity against WEJO virus strain in PBLs (peripheral blood lymphocytes). The class given is functional, cell-based. Conditions: Homo sapiens. An outline of the steps: as §3
In series [17] the test system is CCRF-CEM. The series is described as follows: Antiviral activity against site directed resistant isolate HIV-1 V179D in CEM cells. The class given is functional, cell-based, Homo sapiens. In outline: as §1
Series [18] is described as follows: Antiviral activity against subtype isolate E strain in PBLs (peripheral blood lymphocytes). The class given is functional, cell-based. The following applies: Homo sapiens.
Series [19] is described as follows: (§7) Antiviral activity against ROJO virus strain in PBLs (peripheral blood lymphocytes). In kind it is functional, cell-based. The following applies: Homo sapiens. In outline:
as §3

Series [20] in a line: Antiviral activity against TEKI virus strain in PBLs (peripheral blood lymphocytes). Conditions: Homo sapiens. The class given is functional, cell-based. In outline:
as §3

In series [21] the test system is CCRF-CEM. The series is described as follows: Antiviral activity against site directed wild-type enzyme isolate HIV-1 NL4-3WT in CEM cells. In kind it is functional, cell-based. The following applies: Homo sapiens. In outline:
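Wild-type NL4-3 in CEM-SS cells, measured both by MTS cytoprotection 6 days after infection and by p24 ELISA. The IC50 is the mean of the two methods' values.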

Series [22] is described as follows: Antiviral activity against multi drug resistant MDR 769 strain in PBLs (peripheral blood lymphocytes). The class given is functional, cell-based. Conditions: Homo sapiens. In outline:
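PBMC from hepatitis- and HIV-seronegative donors isolated by Ficoll-Hypaque gradient and stimulated 3 days with phytohemagglutinin/IL-2 before infection. Medium RPMI 1640 with 10% FBS, 2 mM glutamine, penicillin/streptomycin. Replication read as supernatant reverse transcriptase activity. […] Run in triplicate, SD within triplicate under 10%; AZT positive control.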

The test system of series [23] is CCRF-CEM. Description: Antiviral activity against site directed resistant isolates in HIV-1 A98G CEM cells. In kind it is functional, cell-based, Homo sapiens. In outline:
as §2

Series [24] concerns CEM-SS. Description: Concentration required for cytotoxicity against mock infected CEM-SS cells. The class given is functional. Conditions: Homo sapiens. In outline: as §4
Series [25] is described as follows: Antiviral activity against subtype isolate F strain in PBLs (peripheral blood lymphocytes). In kind it is functional, cell-based, Homo sapiens. In outline:
as §3

Series [26] in a line: Antiviral activity against Ba-L monocyte tropic isolate strain in monocyte. The following applies: Homo sapiens. The class given is functional. An outline of the steps:
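Monocytes isolated from hepatitis- and HIV-seronegative donors by Ficoll-Hypaque gradient, cultured 6 days into macrophages, then infected with Ba-L. Medium RPMI 1640 with 10% FBS, 2 mM glutamine, penicillin/streptomycin. Replication read as p24 antigen by ELISA 6 days postinfection. […] Run in triplicate, with AZT as positive control.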

Series [27] in a line: Antiviral activity against subtype isolate A strain in PBLs (peripheral blood lymphocytes). The class given is functional, cell-based. The following applies: Homo sapiens. In outline:
as §3

Series [28] is described as follows: Antiviral activity against subtype isolate O strain in PBLs (peripheral blood lymphocytes). In kind it is functional, cell-based, Homo sapiens. Conditions: Homo sapiens. An outline of the steps:
as §3

A short description of series [29]: Antiviral activity against subtype isolate G strain in PBLs (peripheral blood lymphocytes). The class given is functional, cell-based. The following applies: Homo sapiens. An outline of the steps:
as §3

Series [30] is described as follows: as §5. Conditions: read-out: TI. In outline: as §6
Series [31] relates to PBL. The description is as §7. The class given is functional, cell-based. Conditions: Homo sapiens. An outline of the steps:
as §3

The target of series [32] is Human immunodeficiency virus type 1 reverse transcriptase (Human immunodeficiency virus 1, UniProt Q72547). The series is described as follows: Inhibitory activity against HIV-1 Reverse Transcriptase with rCdG as the template primer. An outline of the steps:
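Cell-free assay with purified recombinant HIV-1 RT (p66/p51 dimer). Activity measured as [32P]GTP incorporation into the poly(rC)/oligo(dG) homopolymer template/primer. IC50 is reported as inhibition of enzyme activity.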

In series [33] the test system is CEM-SS. The series is described as follows: Inhibitory concentration for cytopathicity of HIV-1RF in CEM-SS cells; Not active. In kind it is functional, cell-based, Homo sapiens. In outline: as §4

For `COC(=O)CCCC=C(c1cc(Br)c(OC)c(C(=O)OC)c1)c1cc(Br)c(OC)c(C(=O)OC)c1`, the half-maximal inhibitory concentration (IC50) in series [1] was 84 nM; in [2], 320 nM; in [3], 180 nM; in series [5], 5400 nM; in series [6] it was 594 nM; in series [8] it was 2000 nM. The half-inhibitory concentration (IC50) in series [9] was 284 nM; in [10], 310 nM; in series [11], 8300 nM; in series [12], 1000 nM; in [13], 32 nM; in series [14], 350 nM. For the same molecule, the IC50 worked out at 9840 nM in series [15]; 400 nM in [16]; 1300 nM in [17]; 200 nM in series [18]; 540 nM in [19]; 900 nM in [20]. Moreover, the IC50 in series [21] was determined as 400 nM; in series [22], 48800 nM; in series [23], 460 nM; in [25] it was 1900 nM; in series [26] it was 3600 nM; in series [27] it was 200 nM. For the same molecule, the 50% inhibitory concentration (IC50) amounted to 16000 nM in series [28] and 300 nM in [29]. In series [4], this molecule showed a concentration for a half-maximal effect (EC50) of 1.3 nM. The selectivity ratio in series [7] turned out to be 10000. Also, in series [24], it took 13000 nM to reach half-maximal cytotoxicity (CC50).
`CCOC(=O)CCCC=C(c1cc(Cl)c(OC)c(C(=O)OC)c1)c1cc(Cl)c(OC)c(C(=O)OC)c1`: the IC50 turned out to be 80 nM in series [1]; 370 nM in series [2]; 150 nM in series [3]; 12500 nM in series [5]; 164 nM in series [6]; 4100 nM in series [8]. For the same molecule, the IC50 was determined as 885 nM in [9]; 820 nM in series [10]; 19100 nM in series [11]; 900 nM in [12]; 76 nM in series [13]; 270 nM in series [14]. For the same molecule, the IC50 came out at 10300 nM in [15]; 700 nM in series [16]; 2300 nM in series [17]; 200 nM in [18]; 390 nM in series [31]; 1000 nM in series [20]. The IC50 was determined as 580 nM in series [21]; 45200 nM in [22]; 13 nM in [23]; 233 nM in series [32]; 300 nM in [25] (Homo sapiens); 8900 nM in series [26]. Besides, the values for the concentration for half-maximal inhibition (IC50) in [27], in [28] and in [29] were 200 nM, 30000 nM and 800 nM, respectively. This molecule also showed a concentration for a half-maximal effect (EC50) in series [4] of 10 nM. For the same molecule, the selectivity ratio in series [30] is 1600. Moreover, in [24], the 50% cytotoxic concentration (CC50) worked out at 16000 nM.
Take `CN/C(S)=N/CCC=C(c1cc(Cl)c(OC)c(C(=O)OC)c1)c1cc(Cl)c(OC)c(C(=O)OC)c1`: the concentration giving a half-maximal response (EC50) entry in series [33] is given as “Not Active”. This molecule also gave a 50% inhibitory concentration (IC50) in series [32] greater than 100000 nM. The cytotoxic concentration (CC50) in [24] was determined as 1360 nM.
Taken in the same sequence, the figures for `COC(=O)c1cc(C(=CCCCC(=O)N2CCCCC2)c2cc(Cl)c(OC)c(C(=O)OC)c2)cc(Cl)c1OC` were “Not Active”, greater than 100000 nM and 3590 nM.
For `COC(=O)c1cc(C(=CCCNC(=O)OCC(C)C)c2cc(Cl)c(OC)c(C(=O)OC)c2)cc(Cl)c1OC`, in that order: “Not Active”, 65400 nM and 17200 nM.
